Measurements: ChEMBL document CHEMBL3259620, “Structure-activity relationships and molecular modelling of new 5-arylidene-4-thiazolidinone derivatives as aldose reductase inhibitors and potential anti-inflammatory agents” (Eur J Med Chem, 2014)
Activity calls are given as the source filed them. The rule behind the calls is not given here.

Key:
NCTC-2544 [1] = assay: Antiinflammatory activity in human NCTC-2544 cells assessed as reduction of IFN-gamma/histamine-induced-induced iNOS expression at 10 to 20 uM after 48 hrs by Western blot analysis; format: functional, cell-based
How it was run: (§1)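 NCTC 2544 keratinocytes kept at 37 °C in 95% air/5% CO2, medium with 10% foetal calf serum plus penicillin/streptomycin, plated 1.5 × 10⁶ per dish 24 h beforehand. Stimulated with 200 U/ml IFN-γ and 10^-4 M histamine while exposed to compound; after 48 h, lysates (50 µg protein) run in Western blots against NF-κB p50 (nuclear activated form) or iNOS, signal normalized to α-tubulin. Each experiment at least three times in triplicate, mean ± SEM.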

[2] = molecular target: T1, Nuclear factor NF-kappa-B complex (Homo sapiens) (UniProt Q00653+P19838+Q04206); assay: Inhibition of IFN-gamma/histamine-induced NF-kappaB activation in human NCTC-2544 cells assessed as inhibition of nuclear translocation at 10 to 20 uM after 48 hrs by Western blot analysis; format: cell-based; how it was run: as §1
T1 sequence (P19838 whole entry, looked up): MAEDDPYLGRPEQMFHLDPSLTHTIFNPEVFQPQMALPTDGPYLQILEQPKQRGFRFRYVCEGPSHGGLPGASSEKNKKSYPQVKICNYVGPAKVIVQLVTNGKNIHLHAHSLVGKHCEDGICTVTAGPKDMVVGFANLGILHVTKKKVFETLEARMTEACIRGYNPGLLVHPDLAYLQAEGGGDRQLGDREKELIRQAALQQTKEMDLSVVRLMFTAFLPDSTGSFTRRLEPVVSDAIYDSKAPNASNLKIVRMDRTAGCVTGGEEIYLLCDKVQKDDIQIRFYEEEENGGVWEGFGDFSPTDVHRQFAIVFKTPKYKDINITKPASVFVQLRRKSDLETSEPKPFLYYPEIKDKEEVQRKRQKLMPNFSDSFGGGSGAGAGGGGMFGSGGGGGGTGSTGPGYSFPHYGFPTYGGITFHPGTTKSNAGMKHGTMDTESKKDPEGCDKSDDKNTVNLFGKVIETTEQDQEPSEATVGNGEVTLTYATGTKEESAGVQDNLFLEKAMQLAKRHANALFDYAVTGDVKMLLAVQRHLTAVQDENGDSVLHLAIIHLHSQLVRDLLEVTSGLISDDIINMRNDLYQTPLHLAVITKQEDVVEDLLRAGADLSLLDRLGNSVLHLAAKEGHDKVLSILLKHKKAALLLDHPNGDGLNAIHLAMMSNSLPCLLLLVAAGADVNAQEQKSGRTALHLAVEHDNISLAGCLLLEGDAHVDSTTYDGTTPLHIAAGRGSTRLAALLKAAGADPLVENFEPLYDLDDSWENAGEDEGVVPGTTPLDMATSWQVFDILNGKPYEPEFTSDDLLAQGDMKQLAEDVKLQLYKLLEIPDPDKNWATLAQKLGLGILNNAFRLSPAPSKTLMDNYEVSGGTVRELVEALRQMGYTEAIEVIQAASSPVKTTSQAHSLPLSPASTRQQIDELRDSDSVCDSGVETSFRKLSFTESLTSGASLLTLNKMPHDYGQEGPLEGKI
T1 sequence (Q00653 whole entry, looked up): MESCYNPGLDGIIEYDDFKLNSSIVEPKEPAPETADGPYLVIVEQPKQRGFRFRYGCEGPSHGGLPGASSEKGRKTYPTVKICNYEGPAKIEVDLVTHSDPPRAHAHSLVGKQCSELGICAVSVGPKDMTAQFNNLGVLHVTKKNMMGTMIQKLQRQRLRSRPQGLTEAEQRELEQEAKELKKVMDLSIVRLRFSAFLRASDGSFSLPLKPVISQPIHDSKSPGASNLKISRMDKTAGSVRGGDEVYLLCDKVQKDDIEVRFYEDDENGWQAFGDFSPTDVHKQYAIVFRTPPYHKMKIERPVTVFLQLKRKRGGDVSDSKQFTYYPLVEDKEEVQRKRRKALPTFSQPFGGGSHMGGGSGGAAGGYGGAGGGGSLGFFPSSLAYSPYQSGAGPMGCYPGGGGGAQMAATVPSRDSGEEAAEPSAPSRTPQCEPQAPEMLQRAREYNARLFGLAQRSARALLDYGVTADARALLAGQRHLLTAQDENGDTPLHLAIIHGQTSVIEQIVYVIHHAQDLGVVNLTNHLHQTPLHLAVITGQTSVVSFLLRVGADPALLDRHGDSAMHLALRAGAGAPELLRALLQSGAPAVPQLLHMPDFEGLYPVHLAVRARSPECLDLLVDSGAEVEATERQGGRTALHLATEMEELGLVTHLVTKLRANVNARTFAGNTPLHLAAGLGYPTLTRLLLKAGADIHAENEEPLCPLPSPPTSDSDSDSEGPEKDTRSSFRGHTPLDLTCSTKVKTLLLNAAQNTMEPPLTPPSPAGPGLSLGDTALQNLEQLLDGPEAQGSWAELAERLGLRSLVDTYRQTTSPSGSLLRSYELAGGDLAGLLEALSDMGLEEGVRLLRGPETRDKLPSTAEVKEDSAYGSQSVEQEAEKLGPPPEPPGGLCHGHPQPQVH
T1 sequence (Q04206 whole entry, looked up): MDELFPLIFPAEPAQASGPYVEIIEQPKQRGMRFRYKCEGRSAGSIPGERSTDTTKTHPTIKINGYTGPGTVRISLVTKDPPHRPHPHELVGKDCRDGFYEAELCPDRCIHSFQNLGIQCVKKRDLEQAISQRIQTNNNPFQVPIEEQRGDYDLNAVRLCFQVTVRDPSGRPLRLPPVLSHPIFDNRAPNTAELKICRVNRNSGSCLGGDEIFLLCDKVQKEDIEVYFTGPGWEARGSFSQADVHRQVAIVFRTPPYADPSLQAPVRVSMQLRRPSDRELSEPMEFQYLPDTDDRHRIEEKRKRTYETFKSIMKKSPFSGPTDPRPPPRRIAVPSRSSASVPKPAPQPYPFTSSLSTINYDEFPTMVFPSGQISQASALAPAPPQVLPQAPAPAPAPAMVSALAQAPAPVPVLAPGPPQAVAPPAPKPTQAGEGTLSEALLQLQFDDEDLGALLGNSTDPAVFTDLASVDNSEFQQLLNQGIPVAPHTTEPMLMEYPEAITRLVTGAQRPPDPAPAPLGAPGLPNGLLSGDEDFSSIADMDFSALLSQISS

NCTC-2544 [3] = assay: Antiinflammatory activity in human NCTC-2544 cells assessed as reduction of IFN-gamma/histamine-induced-induced iNOS expression at 20 uM after 48 hrs by Western blot analysis relative to control level; format: functional, cell-based; how it was run: as §1
[4] = molecular target: Aldo-keto reductase family 1 member B1 (Bos taurus, UniProt P16116); assay: Inhibition of bovine aldose reductase assessed as oxidation of NADPH
How it was run: (§2)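 AR purified from bovine lens (specific activity 1.2 U/mg), 5 mU per assay. Mixture of 0.25 M sodium phosphate pH 6.8, 4.67 mM D,L-glyceraldehyde, 0.11 mM NADPH, 0.38 M ammonium sulphate, 0.5 mM EDTA, 1% DMSO final. NADPH oxidation followed as absorbance decrease at 340 nm, 37 °C. IC50 by nonlinear fit to one-site competition log dose–inhibition curve.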

[5] = molecular target: Aldo-keto reductase family 1 member B1 (Bos taurus) (UniProt P16116); assay: Inhibition of bovine aldose reductase assessed as oxidation of NADPH at 50 uM; how it was run: as §2
[6] = molecular target: T1, Nuclear factor NF-kappa-B complex (Homo sapiens); assay: Inhibition of IFN-gamma/histamine-induced NF-kappaB activation in human NCTC-2544 cells assessed as inhibition of nuclear translocation at 10 uM after 48 hrs by Western blot analysis relative to sorbinil; format: cell-based; how it was run: as §1

## COc1ccc(/C=C2\SC(=S)NC2=O)cc1OCC(N)=O
NCTC-2544 [1]
  inhibition: Active
[2]
  NF-kappaB nuclear translocation inhibition (active/not active): inactive
NCTC-2544 [3]
  inhibition: Active
[4]
  IC50: 9200 nM

## COc1cc(/C=C2\SC(=O)NC2=O)ccc1OCC(N)=O
[4]
  IC50: 33900 nM

## NC(=O)COc1ccc(/C=C2\SC(=O)NC2=O)cc1
[5]
  inhibition: 40%

## COc1ccc(/C=C2\SC(=O)NC2=O)cc1OCC(N)=O
[4]
  IC50: 22600 nM

## NC(=O)COc1ccc(/C=C2\SC(=S)NC2=O)cc1
[5]
  inhibition: 34%

## COc1cc(/C=C2\SC(=O)N(CC(=O)O)C2=O)ccc1OCC(N)=O
[4]
  IC50: 500 nM

## NC(=O)COc1cccc(/C=C2\SC(=O)NC2=O)c1
[4]
  IC50: 21500 nM

## COc1cc(/C=C2\SC(=S)N(CC(=O)O)C2=O)ccc1OCC(N)=O
NCTC-2544 [1]
  inhibition: Active
[6]
  inhibition: Active
[2]
  NF-kappaB nuclear translocation inhibition (active/not active): Active
[4]
  IC50: 110 nM

## NC(=O)COc1ccc(/C=C2\SC(=S)N(CC(=O)O)C2=O)cc1
[4]
  IC50: 130 nM

## NC(=O)COc1cccc(/C=C2\SC(=S)N(CC(=O)O)C2=O)c1
NCTC-2544 [1]
  inhibition: inactive
[6]
  inhibition: Active
[2]
  NF-kappaB nuclear translocation inhibition (active/not active): Active
[4]
  IC50: 130 nM

## O=C1NC(=O)[C@@]2(CCOc3ccc(F)cc32)N1
[6]
  inhibition: Active

## NC(=O)COc1cccc(/C=C2\SC(=S)NC2=O)c1
NCTC-2544 [1]
  inhibition: Active
[2]
  NF-kappaB nuclear translocation inhibition (active/not active): inactive
NCTC-2544 [3]
  inhibition: Active
[4]
  IC50: 8650 nM

## COc1cc(/C=C2\SC(=S)NC2=O)ccc1OCC(N)=O
[4]
  IC50: 11600 nM

## NC(=O)COc1ccc(/C=C2\SC(=O)N(CC(=O)O)C2=O)cc1
[4]
  IC50: 560 nM

## COc1ccc(/C=C2\SC(=S)N(CC(=O)O)C2=O)cc1OCC(N)=O
NCTC-2544 [1]
  inhibition: Active
[6]
  inhibition: Active
[2]
  NF-kappaB nuclear translocation inhibition (active/not active): Active
NCTC-2544 [3]
  inhibition: Active
[4]
  IC50: 130 nM

## COc1ccc(/C=C2\SC(=O)N(CC(=O)O)C2=O)cc1OCC(N)=O
[4]
  IC50: 520 nM

## NC(=O)COc1cccc(/C=C2\SC(=O)N(CC(=O)O)C2=O)c1
[4]
  IC50: 1010 nM
